Measurements as given in ChEMBL document CHEMBL3352338, “Development and biological evaluation of potent and selective c-KIT(D816V) inhibitors” (J Med Chem, 2014).
Calls of active or inactive are those of the source. The calls are words filed in the database; no cut-off is given here.

Tests used:
[1] = molecular target: Focal adhesion kinase 1 (Homo sapiens) (UniProt Q05397); experiment: Inhibition of FAK (unknown origin) at 1 uM by KINOMEscanning assay relative to control; values are per cent of control
[2] = molecular target: Cyclin-dependent kinase 4 (Homo sapiens) (UniProt P11802); experiment: Inhibition of CDK4 (unknown origin) at 1 uM by KINOMEscanning assay relative to control; values are per cent of control
[3] = molecular target: Cyclin-dependent kinase 9 (Homo sapiens) (UniProt P50750); experiment: Inhibition of CDK9 (unknown origin) at 1 uM by KINOMEscanning assay relative to control; values are per cent of control
[4] = molecular target: Epidermal growth factor receptor (Homo sapiens) (UniProt P00533); experiment: Inhibition of EGFR (unknown origin) at 1 uM by KINOMEscanning assay relative to control; values are per cent of control
[5] = molecular target: Mitogen-activated protein kinase 3 (Homo sapiens) (UniProt P27361); experiment: Inhibition of ERK1 (unknown origin) at 1 uM by KINOMEscanning assay relative to control; values are per cent of control
[6] = molecular target: Serine/threonine-protein kinase pim-1 (Homo sapiens) (UniProt P11309); experiment: Inhibition of PIM1 (unknown origin) at 1 uM by KINOMEscanning assay relative to control; values are per cent of control
[7] = molecular target: High affinity nerve growth factor receptor (Homo sapiens) (UniProt P04629); experiment: Inhibition of TRKA (unknown origin) at 1 uM by KINOMEscanning assay relative to control; values are per cent of control
[8] = molecular target: T1, Aurora kinase A (Homo sapiens) (UniProt O14965); experiment: Inhibition of AURKA (unknown origin) at 1 uM by KINOMEscanning assay relative to control; values are per cent of control
T1 sequence (whole entry): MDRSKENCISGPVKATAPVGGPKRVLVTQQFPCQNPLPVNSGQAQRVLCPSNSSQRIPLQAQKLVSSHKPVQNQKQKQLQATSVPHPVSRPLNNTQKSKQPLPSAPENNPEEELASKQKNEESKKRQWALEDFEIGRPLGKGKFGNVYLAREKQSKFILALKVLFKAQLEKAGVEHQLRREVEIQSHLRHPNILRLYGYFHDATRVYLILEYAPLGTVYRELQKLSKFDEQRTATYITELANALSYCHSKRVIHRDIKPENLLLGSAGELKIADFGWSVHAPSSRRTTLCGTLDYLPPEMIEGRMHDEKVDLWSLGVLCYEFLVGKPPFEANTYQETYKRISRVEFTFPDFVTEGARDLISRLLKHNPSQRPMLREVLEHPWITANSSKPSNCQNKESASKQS

[9] = molecular target: Fibroblast growth factor receptor 1 (Homo sapiens) (UniProt P11362); experiment: Inhibition of FGFR1 (unknown origin) at 1 uM by KINOMEscanning assay relative to control; values are per cent of control
[10] = molecular target: Fibroblast growth factor receptor 2 (Homo sapiens) (UniProt P21802); experiment: Inhibition of FGFR2 (unknown origin) at 1 uM by KINOMEscanning assay relative to control; values are per cent of control
[11] = molecular target: T2, Inhibitor of nuclear factor kappa-B kinase subunit beta (Homo sapiens) (UniProt O14920); experiment: Inhibition of IKKbeta (unknown origin) at 1 uM by KINOMEscanning assay relative to control; values are per cent of control
T2 sequence (whole entry): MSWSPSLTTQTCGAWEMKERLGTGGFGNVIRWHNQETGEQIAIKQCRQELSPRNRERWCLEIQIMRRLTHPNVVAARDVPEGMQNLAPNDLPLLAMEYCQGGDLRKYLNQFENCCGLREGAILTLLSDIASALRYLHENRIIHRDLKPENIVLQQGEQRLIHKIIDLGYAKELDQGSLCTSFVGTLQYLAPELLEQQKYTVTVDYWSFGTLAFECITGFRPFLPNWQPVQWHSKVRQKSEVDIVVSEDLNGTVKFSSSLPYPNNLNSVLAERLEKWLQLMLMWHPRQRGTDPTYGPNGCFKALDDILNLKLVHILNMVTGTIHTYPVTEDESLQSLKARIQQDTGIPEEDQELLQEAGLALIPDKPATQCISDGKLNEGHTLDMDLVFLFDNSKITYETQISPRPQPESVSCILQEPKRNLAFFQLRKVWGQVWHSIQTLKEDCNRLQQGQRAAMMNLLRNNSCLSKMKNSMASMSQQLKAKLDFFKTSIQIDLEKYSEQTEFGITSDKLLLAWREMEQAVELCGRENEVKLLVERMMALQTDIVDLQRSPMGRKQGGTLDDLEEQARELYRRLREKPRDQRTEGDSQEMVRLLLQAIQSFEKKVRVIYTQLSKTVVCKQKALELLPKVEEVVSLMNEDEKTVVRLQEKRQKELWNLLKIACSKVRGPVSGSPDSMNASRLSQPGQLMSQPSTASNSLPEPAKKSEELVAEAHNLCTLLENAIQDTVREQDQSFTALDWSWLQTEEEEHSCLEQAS

[12] = molecular target: Phosphatidylinositol 4,5-bisphosphate 3-kinase catalytic subunit beta isoform (Homo sapiens) (UniProt P42338); experiment: Inhibition of PI3Kbeta (unknown origin) at 1 uM by KINOMEscanning assay relative to control; values are per cent of control
[13] = molecular target: T3, Phosphatidylinositol 4,5-bisphosphate 3-kinase catalytic subunit alpha isoform (Homo sapiens, UniProt P42336); experiment: Inhibition of PI3Kalpha (unknown origin) at 1 uM by KINOMEscanning assay relative to control; values are per cent of control
[14] = molecular target: 5'-AMP-activated protein kinase catalytic subunit alpha-2 (Homo sapiens) (UniProt P54646); experiment: Inhibition of AMPKalpha 2 (unknown origin) at 1 uM by KINOMEscanning assay relative to control; values are per cent of control
[15] = system: Mast/stem cell growth factor receptor Kit (Homo sapiens), P10721 [D816H]; experiment: Inhibition of c-KIT D816H mutant (unknown origin) at 1 uM by KINOMEscanning assay relative to control; values are per cent of control
[16] = molecular target: T3, Phosphatidylinositol 4,5-bisphosphate 3-kinase catalytic subunit alpha isoform; experiment: Inhibition of PI3Kalpha (unknown origin)
[17] = Cell cycle arrest in human HMC-1.2 cells assessed as accumulation at G1 phase after 24 hrs by flow cytometric analysis; format: functional, cell-based
Procedure, shortened: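 HMC-1.2 cells exposed to increasing concentrations for 24 h; cell cycle distribution (SubG1/G1 fraction) measured by flow cytometry.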

[18] = molecular target: Mast/stem cell growth factor receptor Kit (Homo sapiens, UniProt P10721); settings: 5 uM

Chain of Epidermal growth factor receptor (Homo sapiens) (P00533 whole entry): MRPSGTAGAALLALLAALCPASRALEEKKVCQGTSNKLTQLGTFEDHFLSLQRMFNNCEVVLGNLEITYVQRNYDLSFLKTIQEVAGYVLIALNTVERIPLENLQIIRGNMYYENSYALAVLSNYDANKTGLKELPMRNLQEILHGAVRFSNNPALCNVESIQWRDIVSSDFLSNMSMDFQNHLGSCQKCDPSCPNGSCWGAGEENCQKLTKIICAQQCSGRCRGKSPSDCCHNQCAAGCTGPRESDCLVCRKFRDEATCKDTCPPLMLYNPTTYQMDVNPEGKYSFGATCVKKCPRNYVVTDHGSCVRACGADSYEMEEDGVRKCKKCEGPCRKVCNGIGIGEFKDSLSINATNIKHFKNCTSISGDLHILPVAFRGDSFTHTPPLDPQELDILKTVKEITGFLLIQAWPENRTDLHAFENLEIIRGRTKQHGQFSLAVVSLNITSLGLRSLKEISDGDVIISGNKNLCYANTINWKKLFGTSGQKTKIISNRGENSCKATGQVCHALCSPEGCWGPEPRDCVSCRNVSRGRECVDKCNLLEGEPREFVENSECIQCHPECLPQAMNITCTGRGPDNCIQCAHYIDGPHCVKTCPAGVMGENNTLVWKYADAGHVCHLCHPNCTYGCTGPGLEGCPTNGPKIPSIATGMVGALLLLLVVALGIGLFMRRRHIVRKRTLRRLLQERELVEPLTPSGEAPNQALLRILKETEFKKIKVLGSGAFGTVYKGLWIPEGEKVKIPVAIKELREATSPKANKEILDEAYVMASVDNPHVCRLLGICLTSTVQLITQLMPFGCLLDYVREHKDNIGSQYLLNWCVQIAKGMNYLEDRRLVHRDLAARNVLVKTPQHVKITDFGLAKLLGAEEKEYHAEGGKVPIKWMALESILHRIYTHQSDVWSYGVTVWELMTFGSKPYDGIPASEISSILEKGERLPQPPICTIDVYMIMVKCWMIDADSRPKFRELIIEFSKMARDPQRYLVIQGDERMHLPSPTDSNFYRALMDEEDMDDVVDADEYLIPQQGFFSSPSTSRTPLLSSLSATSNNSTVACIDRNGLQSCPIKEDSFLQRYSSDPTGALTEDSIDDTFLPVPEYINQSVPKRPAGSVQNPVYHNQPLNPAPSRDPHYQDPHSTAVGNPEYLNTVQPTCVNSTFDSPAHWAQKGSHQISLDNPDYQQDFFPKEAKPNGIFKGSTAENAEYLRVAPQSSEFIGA
Chain of 5'-AMP-activated protein kinase catalytic subunit alpha-2 (Homo sapiens) (P54646 whole entry, looked up): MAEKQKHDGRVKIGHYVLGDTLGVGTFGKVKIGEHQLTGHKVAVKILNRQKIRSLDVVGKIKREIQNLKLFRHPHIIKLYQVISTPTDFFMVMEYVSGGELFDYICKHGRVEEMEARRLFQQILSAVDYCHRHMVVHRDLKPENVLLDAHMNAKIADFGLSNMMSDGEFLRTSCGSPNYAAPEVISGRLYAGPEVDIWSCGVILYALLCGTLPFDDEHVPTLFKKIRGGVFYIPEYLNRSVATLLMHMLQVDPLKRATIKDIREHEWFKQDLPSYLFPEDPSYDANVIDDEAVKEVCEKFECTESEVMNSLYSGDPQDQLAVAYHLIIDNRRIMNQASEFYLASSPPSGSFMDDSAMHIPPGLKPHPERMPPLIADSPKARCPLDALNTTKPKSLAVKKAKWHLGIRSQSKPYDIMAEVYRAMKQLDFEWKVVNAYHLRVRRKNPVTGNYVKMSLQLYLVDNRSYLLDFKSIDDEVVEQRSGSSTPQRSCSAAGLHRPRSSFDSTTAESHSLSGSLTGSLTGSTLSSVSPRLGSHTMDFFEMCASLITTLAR
Chain of High affinity nerve growth factor receptor (Homo sapiens) (P04629 33-796 limits assumed): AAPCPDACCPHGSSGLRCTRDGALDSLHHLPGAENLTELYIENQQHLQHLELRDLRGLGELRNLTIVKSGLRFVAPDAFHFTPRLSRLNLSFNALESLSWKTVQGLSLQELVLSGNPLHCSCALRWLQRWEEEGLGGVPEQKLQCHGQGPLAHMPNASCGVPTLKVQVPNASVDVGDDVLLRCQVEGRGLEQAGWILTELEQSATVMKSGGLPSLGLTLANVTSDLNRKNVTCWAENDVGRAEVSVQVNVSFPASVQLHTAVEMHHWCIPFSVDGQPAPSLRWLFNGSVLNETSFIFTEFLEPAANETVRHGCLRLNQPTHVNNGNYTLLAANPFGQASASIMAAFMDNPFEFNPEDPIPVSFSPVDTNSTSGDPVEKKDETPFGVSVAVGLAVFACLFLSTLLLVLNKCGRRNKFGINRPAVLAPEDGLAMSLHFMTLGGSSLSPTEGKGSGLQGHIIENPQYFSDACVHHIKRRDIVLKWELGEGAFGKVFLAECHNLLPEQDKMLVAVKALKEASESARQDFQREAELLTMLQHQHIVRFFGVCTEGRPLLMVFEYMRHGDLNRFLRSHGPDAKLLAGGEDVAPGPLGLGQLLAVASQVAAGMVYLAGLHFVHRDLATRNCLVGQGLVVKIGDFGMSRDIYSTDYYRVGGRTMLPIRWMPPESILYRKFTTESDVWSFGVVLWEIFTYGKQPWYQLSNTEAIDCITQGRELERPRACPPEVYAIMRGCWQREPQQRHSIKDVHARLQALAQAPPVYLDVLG
Chain of Phosphatidylinositol 4,5-bisphosphate 3-kinase catalytic subunit beta isoform (Homo sapiens) (P42338 whole entry, looked up, canonical isoform): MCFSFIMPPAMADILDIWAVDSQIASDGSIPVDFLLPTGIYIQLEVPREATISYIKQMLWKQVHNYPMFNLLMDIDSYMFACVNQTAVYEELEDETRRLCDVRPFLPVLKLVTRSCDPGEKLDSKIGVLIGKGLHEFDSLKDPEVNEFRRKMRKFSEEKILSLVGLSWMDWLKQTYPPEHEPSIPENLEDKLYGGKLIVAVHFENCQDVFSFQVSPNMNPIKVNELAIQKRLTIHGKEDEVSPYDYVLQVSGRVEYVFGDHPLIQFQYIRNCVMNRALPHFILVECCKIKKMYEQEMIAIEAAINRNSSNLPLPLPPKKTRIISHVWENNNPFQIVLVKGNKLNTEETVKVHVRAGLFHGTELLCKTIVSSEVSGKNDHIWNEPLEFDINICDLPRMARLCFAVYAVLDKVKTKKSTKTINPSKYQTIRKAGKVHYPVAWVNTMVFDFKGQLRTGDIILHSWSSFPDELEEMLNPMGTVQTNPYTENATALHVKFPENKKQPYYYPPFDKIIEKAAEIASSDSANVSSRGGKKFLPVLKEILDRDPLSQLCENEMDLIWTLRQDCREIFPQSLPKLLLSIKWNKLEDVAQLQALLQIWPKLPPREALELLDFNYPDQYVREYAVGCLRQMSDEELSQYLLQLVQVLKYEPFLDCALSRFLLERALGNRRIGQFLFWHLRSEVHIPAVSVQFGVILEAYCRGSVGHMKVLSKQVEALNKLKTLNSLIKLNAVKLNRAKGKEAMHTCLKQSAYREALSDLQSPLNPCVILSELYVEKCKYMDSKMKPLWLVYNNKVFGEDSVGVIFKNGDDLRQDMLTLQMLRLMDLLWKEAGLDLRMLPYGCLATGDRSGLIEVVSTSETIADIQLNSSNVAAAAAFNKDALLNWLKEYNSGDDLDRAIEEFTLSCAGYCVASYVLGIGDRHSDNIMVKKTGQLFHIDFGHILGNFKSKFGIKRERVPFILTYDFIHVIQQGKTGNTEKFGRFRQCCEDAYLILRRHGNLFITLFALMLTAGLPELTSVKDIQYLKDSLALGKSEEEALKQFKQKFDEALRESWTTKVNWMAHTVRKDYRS
Chain of Cyclin-dependent kinase 4 (Homo sapiens) (P11802 whole entry): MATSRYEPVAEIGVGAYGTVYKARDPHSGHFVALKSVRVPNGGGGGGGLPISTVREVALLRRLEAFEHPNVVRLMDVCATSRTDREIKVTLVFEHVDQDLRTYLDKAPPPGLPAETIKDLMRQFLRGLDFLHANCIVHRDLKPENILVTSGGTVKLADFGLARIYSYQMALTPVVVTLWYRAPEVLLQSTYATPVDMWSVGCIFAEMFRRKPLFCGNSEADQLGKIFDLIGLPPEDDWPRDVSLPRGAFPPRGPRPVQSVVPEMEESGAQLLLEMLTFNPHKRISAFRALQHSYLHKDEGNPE
Chain of Serine/threonine-protein kinase pim-1 (Homo sapiens) (P11309 whole entry, looked up): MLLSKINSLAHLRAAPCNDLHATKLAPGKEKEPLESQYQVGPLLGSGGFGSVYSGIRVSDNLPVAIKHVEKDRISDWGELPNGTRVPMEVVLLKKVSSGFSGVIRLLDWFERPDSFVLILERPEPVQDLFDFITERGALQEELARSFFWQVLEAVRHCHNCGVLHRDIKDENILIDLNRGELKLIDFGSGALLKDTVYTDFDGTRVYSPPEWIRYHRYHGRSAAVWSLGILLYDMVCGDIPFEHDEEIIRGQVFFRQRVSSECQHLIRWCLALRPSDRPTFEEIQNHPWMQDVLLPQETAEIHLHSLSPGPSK
Chain of Fibroblast growth factor receptor 2 (Homo sapiens) (P21802 22-821 limits assumed): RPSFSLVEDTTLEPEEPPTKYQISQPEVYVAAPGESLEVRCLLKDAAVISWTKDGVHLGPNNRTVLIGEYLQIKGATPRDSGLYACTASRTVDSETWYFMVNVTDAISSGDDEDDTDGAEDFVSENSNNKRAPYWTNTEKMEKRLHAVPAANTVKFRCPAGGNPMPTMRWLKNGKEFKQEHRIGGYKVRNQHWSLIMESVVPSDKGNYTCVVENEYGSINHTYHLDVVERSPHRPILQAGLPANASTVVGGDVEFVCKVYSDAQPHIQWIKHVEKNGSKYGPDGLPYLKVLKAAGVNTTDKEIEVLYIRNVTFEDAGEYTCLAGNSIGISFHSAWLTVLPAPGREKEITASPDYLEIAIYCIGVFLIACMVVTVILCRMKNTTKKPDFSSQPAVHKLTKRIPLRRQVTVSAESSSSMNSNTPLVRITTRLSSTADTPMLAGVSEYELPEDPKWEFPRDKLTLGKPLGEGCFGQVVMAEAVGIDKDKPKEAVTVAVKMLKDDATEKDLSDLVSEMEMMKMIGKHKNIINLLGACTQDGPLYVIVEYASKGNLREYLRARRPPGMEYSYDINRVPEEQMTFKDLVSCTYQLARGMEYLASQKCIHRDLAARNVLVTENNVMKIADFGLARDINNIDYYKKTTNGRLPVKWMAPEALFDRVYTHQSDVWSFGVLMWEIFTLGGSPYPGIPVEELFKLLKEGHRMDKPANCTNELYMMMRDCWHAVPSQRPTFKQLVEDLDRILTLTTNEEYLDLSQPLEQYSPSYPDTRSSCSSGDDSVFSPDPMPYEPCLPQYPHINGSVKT

Compound	residual activity [1] [%]	residual activity [2] [%]	residual activity [3] [%]	residual activity [4] [%]	residual activity [5] [%]	residual activity [6] [%]	residual activity [7] [%]	residual activity [8] [%]	residual activity [9] [%]	residual activity [10] [%]	residual activity [11] [%]	residual activity [12] [%]	residual activity [13] [%]	residual activity [14] [%]	residual activity [15] [%]	IC50 [16] [µM]	inhibition [18]	inhibition [17]
COc1ccc(-c2cnc3[nH]cc(-c4ccc(OC)c(OC)c4)c3c2)cc1OC	88	85	100	70	93	68	26	13	89	100	12	100	66	81	16	> 10	Active	Dose-dependent effect
COc1ccc(-c2cnc3[nH]cc(-c4ccc(OC)c(OC)c4)c3c2)cc1N	93	81	100	43	88	71	11	17	92	100	31	93	71	87	51	–	Active	–
COc1ccc(-c2c[nH]c3ncc(-c4cc(OC)c(OC)c(OC)c4)cc23)cc1OC	92	95	100	68	88	71	46	25	84	100	69	94	75	86	25	–	Active	–

The next lines start with results.

residual activity [1] [%]	residual activity [2] [%]	residual activity [3] [%]	residual activity [4] [%]	residual activity [5] [%]	residual activity [6] [%]	residual activity [7] [%]	residual activity [8] [%]	residual activity [9] [%]	residual activity [10] [%]	residual activity [11] [%]	residual activity [12] [%]	residual activity [13] [%]	residual activity [14] [%]	residual activity [15] [%]	IC50 [16] [µM]	inhibition [18]	Compound	inhibition [17]
88	82	100	73	100	27	11	0.85	90	89	0.75	95	100	82	25	–	–	COc1ccc(-c2c[nH]c3ncc(-c4ccc(C(=O)N5CCOCC5)c(N)c4)cc23)cc1OC	–
92	85	83	70	23	88	83	8.9	100	100	22	87	71	77	85	–	Active	COc1cc(-c2c[nH]c3ncc(-c4cccc(N)c4)cc23)cc(OC)c1OC	–
